From PubChem
Arrestin-AP2 inh = blocks beta-arrestin peptide binding to AP2 adaptin | AID 504490 | 340,000 compounds, 0.31% hits | inhibition, % at 10 µM | FITC-arrestin peptide / GST-AP2 beads, flow cytometry; AP2 beta2 appendage carries R879A mutation;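 active means inhibition above a set limit, near 3 SD of compounds lacking own fluorescence, cut at about 54% in these data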;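 further: plate controls were DMSO wells for no effect and 5 µM unlabelled arrestin peptide for full effect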
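System: GST-AP2 R879A glutathione beads; medium: PBS, Tween 20 0.05%, BSA 0.1%; reagent: fluorescein-tagged arrestin peptide at 50 nM final; schedule: pre-incubation 12 min, peptide binding 1 h, room temperature; detection: flow cytometry, FL1 (488/535 nm); read-out: inhibition as reduced fluorescein signal on beads, percent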
NALP1 inh = inhibitors of NALP1 inflammasome in yeast | 280,000 compounds, 0.61% hits | AID 2071 | inhibition, % at 10 µM | S. cerevisiae NALP1/ASC/caspase-1 growth, X-gal OD620, 72 h; in the data active means inhibition mostly above about 24%, no sharp cut-off; inactive means mostly below about 32%
PolyA inhibitor = inhibitors of polyadenylation in S. cerevisiae. S. cerevisiae SKY197-pL101 polyadenylation reporter, beta-gal luminescence; efflux-impaired pdr1/pdr3 knockout yeast; score 100 = 6 SD above DMSO. activity score, % at 12 µM. 300,000 compounds, 0.02% hits;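 active means lowest replicate activity score at least 50, where 100 means six control SD above control mean; inconclusive means lowest score under 50 but half or more replicates reach 50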;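 further: yeast exposed to compound for 9 h at 30 °C; higher score means more reporter readthrough which indicates perturbed polyadenylation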
ALR inh = inhibitors of human sulfhydryl oxidase ALR. P55789. purified ALR, DTT oxidation, H2O2 HRP-luminol luminescence. inhibition, % (test concentration not listed). 290,000 compounds, 3.8% hits;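 active means mean replicate inhibition above about 79%, with every replicate also reaching it, limit read from the data; inconclusive means only one of the two criteria met; inactive means mean below limit and not every replicate reaching it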
NLRP3 yeast inh = inhibitors of NALP3 inflammasome in yeast; Yeast reconstituted NLRP3/ASC/caspase-1, beta-gal luminescence, 24 h; inhibition, % at 10 µM; 330,000 compounds, 0.39% hits; AID 2825;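 active means inhibition of 50% or more; inactive means inhibition below 50%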;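 further: plate controls were induced DMSO wells for no effect and uninduced yeast grown without galactose for full effect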
DSG3 Ab inh = human desmoglein-3 autoantibody binding inhibition | 310,000 compounds, 0.48% hits | DSG3-coupled beads, scFv-anti-DSG3-GFP binding, flow cytometry; stronger effect = lower value | AID 588358 | binding (percent of control), % at 10 µM;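 active means binding more than 3 SD below its plate's average and above zero; inconclusive means below that plate limit but binding exactly zero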;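 further: hits lower antibody fragment binding to DSG3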
Arr-AP2 CP1 = human beta-arrestin and AP2 interaction inhibition, cherry pick; 1,300 compounds, 2% hits; inhibition, % at 10 µM; GST-AP2 beads, FITC arrestin peptide binding, flow cytometry; GST-fused beta2-adaptin appendage, R879A mutant; shares compounds with Arrestin-AP2 inh;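 active means inhibition above a set limit, roughly 3 SD of non-fluorescent compound noise, cut at about 38% in these data; inactive means inhibition at or below that limit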;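 further: loss of bead fluorescence from 50 nM FITC arrestin peptide bound to appendage; 0% = negative control wells and 100% = excess unlabelled arrestin peptide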
GST-FITC bead = GST-GSH bead binding interference, counter-screen | GST-fluorescein binding to GSH beads, fluorescence | 1,300 compounds, 2% hits | inhibition, % at 10 µM | shares compounds with Arrestin-AP2 inh;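 active means inhibition above 50%, about 3 SD of the inhibition seen with non-fluorescent compounds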;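 further: fluorescein maleimide labelled GST captured on 4 micron glutathione beads; higher means more loss of bead fluorescence from quenching or blocked binding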
* marks the source's active call; other numbers are inactive results; ? = inconclusive; / = no result shown. Sampled rows, rich in hits. Any-hit rate of the full collection: about 4.6%.

SMILES	Arrestin-AP2 inh	NALP1 inh	PolyA inhibitor	ALR inh	NLRP3 yeast inh	DSG3 Ab inh	Arr-AP2 CP1	GST-FITC bead
COc1cc(C(=O)Nc2cc3c(cc2N2CCCCC2)n(C)c(=O)n3C)cc(OC)c1OC	-12	15	-25	/	19	115	4	-2
O=C(CCNC(=O)c1ccc(Br)cc1)NCc1ccccc1F	55*	/	1	2	8	102	-6	-1
Cc1ccc(S(C)(=O)=NC(=O)NC(=O)c2c(F)cccc2Cl)cc1 (stereo unspecified)	13	4	-11	1	5	119	/	/
O=C(COC(=O)c1cc(S(=O)(=O)N2CCOCC2)ccc1F)NCc1ccco1	-6	0	4	0	5	117	/	/
CCCC(=O)OCC1CN(Cc2ccco2)S(=O)(=O)c2c(F)cccc2O1 (stereo unspecified)	0	/	/	/	/	100	/	/
Cc1cccc(C)c1NCc1n[nH]c(=S)n1-c1ccccc1	-31	-3	-5	19	8	104	/	/
COc1ccc(C)cc1NC(=O)Nc1cnccn1	-9	-2	-12	5	24	90	2	0
COc1ccc(O)c(C(=O)c2cnc3c(c2)CN(C)C(=O)N3)c1	-2	1	18	14	20	100	/	/
Cc1nn(Cc2ccc(Cl)cc2Cl)c(Cl)c1/C=C/C(=O)OCC(=O)NCC(F)(F)F	81*	1	-2	-12	-7	104	-4	-8
COc1ccc(NC(=O)Nc2cnccn2)c(OC)c1	-6	11	-8	-14	8	108	11	-5
COc1ccc(C(=O)OCC(=O)Nc2sccc2C(N)=O)cc1[N+](=O)[O-]	-13	/	/	0	14	95	/	/
CC(=O)Nc1ccc(C(=S)NCCCO)cc1	-12	10	27	-4	17	101	/	/
Cc1cn(CC(=O)NCC(C)c2ccccc2)c(=O)[nH]c1=O (stereo unspecified)	10	/	/	/	/	102	/	/
Cc1nc(C)c(C(=O)OCC(=O)NCc2ccccc2Cl)s1	28	/	/	-2	2	122	/	/
O=S1(=O)CC(NCc2ccccc2)C(Nc2ccccc2)C1 (stereo unspecified)	-2	22	0	35	11	/	/	/
CCOC(=O)C1=C(COC(=O)COc2ccc(Br)cc2)NC(=O)NC1C (stereo unspecified)	-4	/	0	-5	4	96	-5	-7
CC(=O)Nc1nc2[nH]ccc2c(=O)[nH]1	/	/	/	/	/	105	/	/
CCCCC1CCC(C(=O)OC(C)C(=O)Nc2ccc(NC(C)=O)cc2)CC1 (stereo unspecified)	-14	3	7	3	8	/	/	/
CC(CC(=O)N(CCC1=CCCCC1)c1c(N)n(Cc2ccccc2)c(=O)[nH]c1=O)c1ccccc1 (stereo unspecified)	68*	/	4	0	15	103	0	-3
Cc1noc(NS(=O)(=O)c2ccc(NC(=O)c3ccc(N(C)C)cc3)cc2)c1C	-6	/	/	56	8	107	/	/
O=C(COc1ccc(S(=O)(=O)N2CCOCC2)cc1)NC1CCCCC1	8	/	/	/	/	99	/	/
CC(C)Cn1c(N)c(C(=O)COC(=O)c2ccc(O)cc2O)c(=O)n(C)c1=O	-6	/	-7	-8	4	99	5	-6
CC1=C(C(=O)N(C)C)CC(CC(=O)NCc2cccs2)C(=O)N1CCCN1CCCC1=O (stereo unspecified)	/	/	/	/	/	95	/	/
Cn1c(N)c(C(=O)COC(=O)c2ccccn2)c(=O)n(C)c1=O	-4	-16	4	-9	-1	104	13	-3
CC(C)Cn1c(N)c(C(=O)COC(=O)c2ccc(Br)cc2)c(=O)n(C)c1=O	4	/	/	2	11	97	2	1
SMILES	Arrestin-AP2 inh	NALP1 inh	PolyA inhibitor	ALR inh	NLRP3 yeast inh	DSG3 Ab inh	Arr-AP2 CP1	GST-FITC bead
COCCn1c(SCC(=O)Nc2ccc(S(=O)(=O)N(C)C)cc2)nc2ccccc21	57*	38*	12	-8	-3	106	0	-12
Cc1cc(C)c2nc(-c3ccccn3)cc(C(=O)NCc3cc(C)n(C)n3)c2c1	-2	-5	-3	-5	10	108	/	/
CC(=O)c1ccc(-n2ccc(=O)cc2)cc1	60*	26	-24	-6	6	85	-5	-4
O=C(Nc1scc(-c2ccccc2)c1C(=O)O)c1ccccc1F	11	-5	2	/	29	126	/	/
O=C(c1ccco1)N1CCN(Cc2cc(=O)c(OCc3ccccc3F)co2)CC1	-4	/	7	4	3	101	/	/
CCCCNC(=O)CCC(=O)NNc1nc2ccccc2c2nc(C)nn12	11	18	-10	-3	3	92	/	/
Cc1cc(/C=C2/C(=N)N3C(=NC2=O)SN=C3S(C)(=O)=O)c(C)n1-c1ccc(F)cc1	1	5	21	62	20	104	/	/
COc1cc2c(cc1NC(=O)Nc1ccc(F)cc1)oc1ccccc12	-2	30	1	-8	17	97	-11	-7
NC(=O)c1ccc(NC(=O)COC(=O)/C=C/c2ccc(Br)o2)cc1	-4	/	/	-5	25	96	/	/
CCOc1ccc(C(=O)NC(=S)Nc2ccc(NC(=O)c3ccco3)c(C)c2)cc1[N+](=O)[O-]	100*	5	-9	-6	2	77	1	-2
Cn1cnc2c(cnn2C)c1=N	46	/	/	/	/	96	/	/
O=C1Nc2ccc(NS(=O)(=O)c3cccs3)c3cccc1c23	96*	15	-10	73	8	98	13	2
COc1ccc(-c2nnc(SCC(=O)Nc3ccc(C(=O)O)cc3)n2-c2ccc(Cl)cc2)cc1	15	6	-10	-4	16	108	/	/
CN1CCN(C(=O)c2ccc3c(Cl)c4c(nc3c2)CCCC4)CC1	64*	22	7	-1	9	103	-6	-4
CCOC(=O)C1=C(COC(=O)CCOc2ccc(OC)cc2)NC(=O)NC1C (stereo unspecified)	-9	/	/	1	11	/	-1	-12
C/C(=N\Nc1ccccn1)c1ccc(C(C)C)cc1	43	-10	-14	-3	5	103	/	/
CC(=O)c1ccc(OCCCC(=O)Nc2ccc3c(c2)OCCO3)cc1	-2	/	/	-5	17	100	-3	-3
